This is an account of results in ChEMBL document CHEMBL5131576, “Turning the Other Cheek: Influence of the cis-Tetrafluorocyclohexyl Motif on Physicochemical and Metabolic Properties” (ACS Med Chem Lett, 2022).

≈ marks a conversion by molar mass, not a printed value.

One data set can be described thus: Kinetic solubility of the compound. Format: physicochemical.
Conditions: not given
Turning to `NS(=O)(=O)c1cccc(-c2ccc(C3CCCCC3)cc2)c1`, the Kinetic_solubility result is “Soluble”.

Consider `CN1CCC(c2ccc(-c3ccc(C4CCCCC4)cc3)cn2)CC1`, for which the Kinetic_solubility entry is “Soluble”.

For orientation: solubility (kinetic) means the concentration staying in solution when a stock, usually in DMSO, is diluted into the medium. In the case of `O=C(Nc1ccc([C@H]2[C@@H](F)[C@@H](F)C[C@@H](F)[C@H]2F)cc1)c1cn[nH]c1`, the kinetic solubility is 136 µM (≈ 46.4 µg/mL).

For the molecule `O=C(Nc1ccc(C2CCCCC2)cc1)c1cn[nH]c1`, the Kinetic_solubility was less than 1 µM.

Turning to `O=C(CC1CCOCC1)Nc1ccc(C2CCCCC2)cc1`, the Kinetic_solubility is less than 1 µM.

`O=C(Cc1cccnc1)Nc1ccc(C2CCCCC2)cc1` registered a Kinetic_solubility of less than 1 µM.

As to `CN1CCN(C(=O)c2ccc(C3CCCCC3)cc2)CC1`, the Kinetic_solubility result is “Soluble”.

`O=C(COCC(F)F)Nc1ccc(C2CCCCC2)cc1` displayed a Kinetic_solubility of less than 1 µM.

For the molecule `O=C(c1ccc(C2CCCCC2)cc1)N1CC(O)C1`, the Kinetic_solubility entry is on record as “Soluble”.

As for `CN1CCN(C(=O)c2ccc(C3CCCCC3)cc2)CC1=O`, the Kinetic_solubility result is on record as “Soluble”.

For `c1ncc(-c2ccc(C3CCCCC3)cc2)cn1`, the Kinetic_solubility result is “Soluble”.

The molecule `O=C(Nc1ccc(C2CCCCC2)cc1)[C@H]1CC1(F)F` returned a Kinetic_solubility of less than 1 µM.

The next data set in a line: Permeability across apical to basolateral side in MDCK cells pgp knock out incubated up to 180 mins by LC_MS/MS analysis. The format is ADME, cell-based, Canis lupus familiaris. The settings on record: dog, read-out: permeability. The procedure, abridged: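 MDCK cells with the endogenously expressed canine MDR1 gene knocked out; transport measured in the apical-to-basolateral direction; apparent permeability reported in 10^-6 cm/s.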
In the case of `CN1CCN(C(=O)c2ccc([C@H]3[C@@H](F)[C@@H](F)C[C@@H](F)[C@H]3F)cc2)CC1`, the Papp A→B at 3 h stood at 18.6 ×10⁻⁶ cm/s.

On to `O=C(NCC1CCOCC1)c1ccc([C@H]2[C@@H](F)[C@@H](F)C[C@@H](F)[C@H]2F)cc1`, for which the Papp A→B at 3 h is 20.3 ×10⁻⁶ cm/s.

For `CC(C(=O)Nc1ccc(C2CCCCC2)cc1)n1cncn1` (configuration not stated), the Papp A→B at 3 h worked out at 29.5 ×10⁻⁶ cm/s.

For the molecule `CN(CCC#N)C(=O)c1ccc([C@H]2[C@@H](F)[C@@H](F)C[C@@H](F)[C@H]2F)cc1`, the Papp A→B at 3 h was found to be 8.1 ×10⁻⁶ cm/s.

On to `CN(C)CCC(=O)Nc1ccc([C@H]2[C@@H](F)[C@@H](F)C[C@@H](F)[C@H]2F)cc1`, for which the Papp A→B at 3 h turned out to be 3.7 ×10⁻⁶ cm/s.

`O=C(Cn1ccnc1)Nc1ccc(C2CCCCC2)cc1`: the Papp A→B at 3 h came to 11.1 ×10⁻⁶ cm/s.

In the case of `O=C(c1ccc([C@H]2[C@@H](F)[C@@H](F)C[C@@H](F)[C@H]2F)cc1)N1CC(O)C1`, the Papp A→B at 3 h was found to be 6.7 ×10⁻⁶ cm/s.

On to `O=C(Cc1cccnc1)Nc1ccc([C@H]2[C@@H](F)[C@@H](F)C[C@@H](F)[C@H]2F)cc1`, for which the Papp A→B at 3 h was found to be 15 ×10⁻⁶ cm/s.

On to `N#CCC(=O)Nc1ccc([C@H]2[C@@H](F)[C@@H](F)C[C@@H](F)[C@H]2F)cc1`, for which the Papp A→B at 3 h was 16 ×10⁻⁶ cm/s.

Consider `O=C(NCc1cc[nH]n1)c1ccc([C@H]2[C@@H](F)[C@@H](F)C[C@@H](F)[C@H]2F)cc1`, for which the Papp A→B at 3 h was 2.1 ×10⁻⁶ cm/s.

As for `COCCN(C)C(=O)c1ccc([C@H]2[C@@H](F)[C@@H](F)C[C@@H](F)[C@H]2F)cc1`, the Papp A→B at 3 h is 9.4 ×10⁻⁶ cm/s.

For the molecule `COCCN(C)C(=O)c1ccc(C2CCCCC2)cc1`, the Papp A→B at 3 h worked out at 9.4 ×10⁻⁶ cm/s.

As to `CC(C(=O)Nc1ccc([C@H]2[C@@H](F)[C@@H](F)C[C@@H](F)[C@H]2F)cc1)n1cncn1` (some centres not stated), the Papp A→B at 3 h came to 5.5 ×10⁻⁶ cm/s.

As for `O=C(NCCc1cccnc1)c1ccc(C2CCCCC2)cc1`, the Papp A→B at 3 h came to 23 ×10⁻⁶ cm/s.

For the molecule `O=C(Cc1cccnc1)Nc1ccc(C2CCCCC2)cc1`, the Papp A→B at 3 h worked out at 19.9 ×10⁻⁶ cm/s.

Take `CN(Cc1cccnc1)C(=O)c1ccc(C2CCCCC2)cc1`: the Papp A→B at 3 h stood at 12.1 ×10⁻⁶ cm/s.

Regarding `CN1CCN(C(=O)c2ccc([C@H]3[C@@H](F)[C@@H](F)C[C@@H](F)[C@H]3F)cc2)CC1=O`, the Papp A→B at 3 h turned out to be 4.5 ×10⁻⁶ cm/s.

Take `COCCC(=O)Nc1ccc([C@H]2[C@@H](F)[C@@H](F)C[C@@H](F)[C@H]2F)cc1`: the Papp A→B at 3 h is 18.1 ×10⁻⁶ cm/s.

`CN(CCC#N)C(=O)c1ccc(C2CCCCC2)cc1`: the Papp A→B at 3 h turned out to be 18.7 ×10⁻⁶ cm/s.

In the case of `COCCC(=O)Nc1ccc(C2CCCCC2)cc1`, the Papp A→B at 3 h turned out to be 22.2 ×10⁻⁶ cm/s.

Take `CN1CCN(C(=O)c2ccc(C3CCCCC3)cc2)CC1`: the Papp A→B at 3 h was found to be 20.3 ×10⁻⁶ cm/s.

As to `O=C(c1ccc(C2CCCCC2)cc1)N1CC(O)C1`, the Papp A→B at 3 h is 26 ×10⁻⁶ cm/s.

As for `CC(=O)N1CC(C(=O)Nc2ccc([C@H]3[C@@H](F)[C@@H](F)C[C@@H](F)[C@H]3F)cc2)C1`, the Papp A→B at 3 h is 0.6 ×10⁻⁶ cm/s.

On to `O=C(NCCN1CCCC1=O)c1ccc(C2CCCCC2)cc1`, for which the Papp A→B at 3 h is 15.5 ×10⁻⁶ cm/s.

As to `CC(=O)N1CC(C(=O)Nc2ccc(C3CCCCC3)cc2)C1`, the Papp A→B at 3 h was 18.7 ×10⁻⁶ cm/s.

For `CN(C)CCC(=O)Nc1ccc(C2CCCCC2)cc1`, the Papp A→B at 3 h came to 10.8 ×10⁻⁶ cm/s.

With `CN1CCN(C(=O)c2ccc(C3CCCCC3)cc2)CC1=O`, the Papp A→B at 3 h worked out at 10.9 ×10⁻⁶ cm/s.

Turning to `CN(Cc1cccnc1)C(=O)c1ccc([C@H]2[C@@H](F)[C@@H](F)C[C@@H](F)[C@H]2F)cc1`, the Papp A→B at 3 h worked out at 16.3 ×10⁻⁶ cm/s.

Turning to `NC(=O)CCNC(=O)c1ccc(C2CCCCC2)cc1`, the Papp A→B at 3 h came to 14.7 ×10⁻⁶ cm/s.

Take `O=C(NCC1CCOCC1)c1ccc(C2CCCCC2)cc1`: the Papp A→B at 3 h stood at 35.9 ×10⁻⁶ cm/s.

`O=C(NCc1cc[nH]n1)c1ccc(C2CCCCC2)cc1`: the Papp A→B at 3 h was 16.7 ×10⁻⁶ cm/s.

Turning to `N#CCC(=O)Nc1ccc(C2CCCCC2)cc1`, the Papp A→B at 3 h was found to be 18.6 ×10⁻⁶ cm/s.

`NC(=O)CCNC(=O)c1ccc([C@H]2[C@@H](F)[C@@H](F)C[C@@H](F)[C@H]2F)cc1`: the Papp A→B at 3 h turned out to be 0.4 ×10⁻⁶ cm/s.

As for `O=C(NCCN1CCCC1=O)c1ccc([C@H]2[C@@H](F)[C@@H](F)C[C@@H](F)[C@H]2F)cc1`, the Papp A→B at 3 h is 3.5 ×10⁻⁶ cm/s.

Turning to `O=C(Cn1ccnc1)Nc1ccc([C@H]2[C@@H](F)[C@@H](F)C[C@@H](F)[C@H]2F)cc1`, the Papp A→B at 3 h was 0.9 ×10⁻⁶ cm/s.
